Assay results: ChEMBL document CHEMBL5244270, “Selective Inhibitors of G2019S-LRRK2 Kinase Activity” (J Med Chem, 2020)

What was measured:
[1] = organism: Homo sapiens; test: Selectivity ratio of IC50 for inhibition of N-terminal GST-fused human wild type LRRK2 to IC50 for inhibition of N-terminal GST-fused human […] mutant
How it was run: (§1)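 Purified truncated LRRK2, WT or G2019S, at 2 nM nominal was preincubated with inhibitor for 15 min. LRRKtide (0.4 μM) and ATP (25 μM) were then added for 1 h. The reaction was stopped with 10 mM EDTA plus 2 nM Tb-anti-pLRRKtide antibody, and TR-FRET was read. IC50 is the geometric mean of at least two independent experiments.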

[2] = organism: Homo sapiens; test: Selectivity ratio of IC50 for inhibition human wild type LRRK2 expressed in human HEK293 assessed as Rab10 substrate phosphorylation at Threonine 73 residue to IC50 for inhibition of human LRRK2 G2019S mutant expressed in human HEK293 assessed as Rab10 substrate phosphorylation at Threonine 73 residue
How it was run: (§2)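 HEK293 cells stably expressing WT or G2019S LRRK2 (100 000/well, EMEM with 1% FBS) were dosed about 24 h after plating, for 2 h. They were lysed in 1% SDS Tris buffer with protease and phosphatase inhibitors, and lysates were heated at 65 °C for 10 min. pThr73-Rab10, total Rab10, pS935 and total LRRK2 were quantified by immunoblot. IC50 is the geometric mean of at least two independent experiments.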

[3] = target: T1, Leucine-rich repeat serine/threonine-protein kinase 2 (Homo sapiens, UniProt Q5S007, G2019S); test: Inhibition of human LRRK2 G2019S mutant expressed in HEK293 cells assessed as reduction in pSer935 phosphorylation incubated for 2 hrs by HTRF analysis; assay type: cell-based
How it was run: (§3)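 Stably transfected HEK293 cells expressing human WT or G2019S LRRK2 were seeded at 5K/well in DMEM with 1% serum on poly-D-lysine plates. Inhibitor in DMSO was added for 2 h at 37 °C. pS935 was detected by an HTRF kit. IC50 is the geometric mean of at least two independent experiments.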

[4] = organism: Homo sapiens; test: Selectivity ratio of IC50 for inhibition of human wild type LRRK2 expressed in HEK293 cells to IC50 for inhibition of human LRRK2 G2019S mutant expressed in HEK293; assay type: cell-based; how it was run: as §2
[5] = target: T2, Leucine-rich repeat serine/threonine-protein kinase 2 (Homo sapiens, UniProt Q5S007); test: Inhibition of N-terminal GST-fused human wild type LRRK2 using fluorescein-labeled LRRKtide as substrate preincubated for 15 mins followed by substrate addition and measured after 1 hr by TR-FRET assay; how it was run: as §1
[6] = target: T2, Leucine-rich repeat serine/threonine-protein kinase 2; test: Inhibition human wild type LRRK2 expressed in human HEK293 assessed as Rab10 substrate phosphorylation at Threonine 73 residue incubated for 2 hrs by immunoblotting analysis; assay type: cell-based; how it was run: as §2
[7] = target: T2, Leucine-rich repeat serine/threonine-protein kinase 2; test: Inhibition of human wild type LRRK2 expressed in HEK293 cells assessed as reduction in pSer935 phosphorylation incubated for 2 hrs by immunoblotting analysis; assay type: cell-based; how it was run: as §2
[8] = organism: Homo sapiens; test: Selectivity ratio of IC50 for inhibition of human wild type LRRK2 expressed in HEK293 cells assessed as reduction in pSer935 phosphorylation to IC50 for inhibition of human LRRK2 G2019S mutant expressed in HEK293 cells assessed as reduction in pSer935 phosphorylation; assay type: cell-based; how it was run: as §3
[9] = target: T1, Leucine-rich repeat serine/threonine-protein kinase 2; test: Inhibition of N-terminal GST-fused human LRRK2 G2019S mutant using fluorescein-labeled LRRKtide as substrate preincubated for 15 mins followed by substrate addition and measured after 1 hr by TR-FRET assay; how it was run: as §1
[10] = target: T1, Leucine-rich repeat serine/threonine-protein kinase 2; test: Inhibition of human LRRK2 G2019S mutant expressed in HEK293 cells assessed as reduction in pS1292 phosphorylation incubated for 2 hrs by MSD analysis; assay type: cell-based
How it was run: (§4)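 HEK293 cells stably expressing WT or G2019S LRRK2 (30−50K/well, DMEM with 1% serum) were treated for 2 h at 37 °C and lysed with phosphatase inhibitors. LRRK2 was captured on anti-LRRK2-coated MSD plates overnight at 4 °C. Detection used rabbit anti-pS1292 (1:400) and Sulfo-Tag anti-rabbit, with an electrochemiluminescence read-out. IC50 is the geometric mean of at least two independent experiments.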

[11] = organism: Homo sapiens; test: Selectivity ratio of IC50 for inhibition of human wild type LRRK2 expressed in HEK293 cells assessed as reduction in pS1292 phosphorylation to IC50 for inhibition of human LRRK2 G2019S mutant expressed in HEK293 cells assessed as reduction in pS1292 phosphorylation; assay type: cell-based; how it was run: as §4
[12] = target: T2, Leucine-rich repeat serine/threonine-protein kinase 2; test: Inhibition of human wild type LRRK2 expressed in HEK293 cells assessed as reduction in pS1292 phosphorylation incubated for 2 hrs by MSD analysis; assay type: cell-based; how it was run: as §4
[13] = target: T2, Leucine-rich repeat serine/threonine-protein kinase 2; test: Inhibition of human wild type LRRK2 expressed in HEK293 cells assessed as reduction in pSer935 phosphorylation incubated for 2 hrs by HTRF analysis; assay type: cell-based; how it was run: as §3
[14] = target: T1, Leucine-rich repeat serine/threonine-protein kinase 2; test: Inhibition of human LRRK2 G2019S mutant expressed in HEK293 cells assessed as reduction in pSer935 phosphorylation incubated for 2 hrs by immunoblotting analysis; assay type: cell-based; how it was run: as §2
[15] = target: T1, Leucine-rich repeat serine/threonine-protein kinase 2; test: Inhibition human LRRK2 G2019S mutant expressed in human HEK293 assessed as Rab10 substrate phosphorylation at Threonine 73 residue incubated for 2 hrs by immunoblotting analysis; assay type: cell-based; how it was run: as §2

T2 sequence (Q5S007 whole entry, the tested form may be a part): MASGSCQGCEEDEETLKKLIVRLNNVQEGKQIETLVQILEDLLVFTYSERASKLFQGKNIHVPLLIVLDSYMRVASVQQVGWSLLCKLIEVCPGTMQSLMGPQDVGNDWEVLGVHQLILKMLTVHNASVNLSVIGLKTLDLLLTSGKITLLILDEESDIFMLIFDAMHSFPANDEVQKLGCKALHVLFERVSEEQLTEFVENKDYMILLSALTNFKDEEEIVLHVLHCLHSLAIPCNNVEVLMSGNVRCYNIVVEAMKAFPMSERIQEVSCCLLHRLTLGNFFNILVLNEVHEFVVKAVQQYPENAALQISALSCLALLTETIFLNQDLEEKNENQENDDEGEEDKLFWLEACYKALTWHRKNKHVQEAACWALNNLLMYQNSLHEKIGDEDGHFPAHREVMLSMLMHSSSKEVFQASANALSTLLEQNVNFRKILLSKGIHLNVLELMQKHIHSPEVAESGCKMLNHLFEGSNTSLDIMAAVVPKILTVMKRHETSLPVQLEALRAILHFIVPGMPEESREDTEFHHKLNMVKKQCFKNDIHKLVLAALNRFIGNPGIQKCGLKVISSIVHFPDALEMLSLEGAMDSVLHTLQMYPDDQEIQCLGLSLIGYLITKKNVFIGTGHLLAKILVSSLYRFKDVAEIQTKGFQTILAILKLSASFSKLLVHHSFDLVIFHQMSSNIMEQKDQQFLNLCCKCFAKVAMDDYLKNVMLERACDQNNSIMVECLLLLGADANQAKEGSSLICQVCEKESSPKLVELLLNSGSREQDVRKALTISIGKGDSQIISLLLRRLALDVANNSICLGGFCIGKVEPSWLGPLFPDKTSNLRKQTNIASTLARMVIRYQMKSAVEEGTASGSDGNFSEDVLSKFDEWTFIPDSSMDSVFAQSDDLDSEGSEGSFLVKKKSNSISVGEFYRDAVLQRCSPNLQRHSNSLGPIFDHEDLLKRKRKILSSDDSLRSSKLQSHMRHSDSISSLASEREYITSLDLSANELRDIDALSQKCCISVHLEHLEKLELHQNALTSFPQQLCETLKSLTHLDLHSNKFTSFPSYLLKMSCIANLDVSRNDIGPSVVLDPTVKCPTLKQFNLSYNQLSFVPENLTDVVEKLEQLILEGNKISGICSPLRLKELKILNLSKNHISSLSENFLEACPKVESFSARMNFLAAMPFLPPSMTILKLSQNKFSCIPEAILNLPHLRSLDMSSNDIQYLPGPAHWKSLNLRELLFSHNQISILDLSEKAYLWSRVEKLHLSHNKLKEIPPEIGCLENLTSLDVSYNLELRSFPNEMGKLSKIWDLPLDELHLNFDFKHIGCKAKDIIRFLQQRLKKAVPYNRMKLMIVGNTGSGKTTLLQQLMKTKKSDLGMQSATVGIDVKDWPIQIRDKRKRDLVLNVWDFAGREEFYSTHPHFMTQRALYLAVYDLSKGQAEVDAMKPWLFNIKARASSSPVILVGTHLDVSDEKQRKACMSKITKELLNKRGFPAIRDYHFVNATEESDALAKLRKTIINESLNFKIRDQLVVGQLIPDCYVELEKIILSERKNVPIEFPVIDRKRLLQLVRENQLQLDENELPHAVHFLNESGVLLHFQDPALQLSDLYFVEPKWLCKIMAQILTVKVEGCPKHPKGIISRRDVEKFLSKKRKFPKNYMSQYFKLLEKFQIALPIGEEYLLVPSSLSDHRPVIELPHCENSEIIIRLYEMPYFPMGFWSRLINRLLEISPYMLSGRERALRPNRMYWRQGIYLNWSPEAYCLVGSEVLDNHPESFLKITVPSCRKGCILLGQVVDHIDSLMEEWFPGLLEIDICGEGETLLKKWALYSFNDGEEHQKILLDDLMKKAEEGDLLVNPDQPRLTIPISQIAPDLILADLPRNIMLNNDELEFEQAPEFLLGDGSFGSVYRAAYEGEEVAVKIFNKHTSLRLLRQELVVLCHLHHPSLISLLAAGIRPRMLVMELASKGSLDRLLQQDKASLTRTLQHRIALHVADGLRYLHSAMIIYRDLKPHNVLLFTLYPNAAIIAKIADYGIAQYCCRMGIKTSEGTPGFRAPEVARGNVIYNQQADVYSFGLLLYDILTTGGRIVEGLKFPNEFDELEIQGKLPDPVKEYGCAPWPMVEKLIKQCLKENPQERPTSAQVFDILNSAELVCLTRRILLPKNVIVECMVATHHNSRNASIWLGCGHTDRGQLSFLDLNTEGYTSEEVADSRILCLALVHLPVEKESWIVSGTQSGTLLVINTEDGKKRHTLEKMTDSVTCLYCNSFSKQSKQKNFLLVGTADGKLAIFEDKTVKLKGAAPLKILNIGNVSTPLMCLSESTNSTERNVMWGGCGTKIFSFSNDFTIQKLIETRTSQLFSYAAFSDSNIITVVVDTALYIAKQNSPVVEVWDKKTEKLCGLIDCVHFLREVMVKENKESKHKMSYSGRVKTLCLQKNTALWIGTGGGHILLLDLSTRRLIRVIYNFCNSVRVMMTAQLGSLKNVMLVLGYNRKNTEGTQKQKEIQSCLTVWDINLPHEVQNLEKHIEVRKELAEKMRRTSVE
T1 sequence (Q5S007 whole entry G2019S): as the sequence (Q5S007 whole entry, the tested form may be a part) above, with G2019S counted along it

CC1=C(C(=O)Nc2ccc3[nH]nc(C)c3c2)[C@@H](C)n2nnnc2N1C
Ratio IC50 [1]: 24 | Ratio IC50 [2]: 71 | IC50 [3]: 46.1 nM | Ratio IC50 [4]: 113 | IC50 [5]: 20 nM | IC50 [6]: 9740 nM | IC50 [7]: 8740 nM | Ratio IC50 [8]: 82 | IC50 [9]: 0.82 nM | IC50 [10]: 19 nM | Ratio IC50 [11]: 20 | IC50 [12]: 380 nM | IC50 [13]: 5220 nM | IC50 [14]: 106 nM | IC50 [15]: 137 nM

CC1=C(C(=O)Nc2ccc3[nH]nc(-c4ccccc4)c3c2)C(C)(C)n2nnnc2N1C
Ratio IC50 [1]: > 33 | Ratio IC50 [2]: 344 | IC50 [3]: 3.1 nM | Ratio IC50 [4]: 339 | IC50 [5]: 6.6 nM | IC50 [6]: 3920 nM | IC50 [7]: 2090 nM | Ratio IC50 [8]: 837 | IC50 [9]: < 0.2 nM | IC50 [10]: 1.7 nM | Ratio IC50 [11]: 71 | IC50 [12]: 117 nM | IC50 [13]: 1060 nM | IC50 [14]: 2.5 nM | IC50 [15]: 11.4 nM
